# Experimental data taken from ChEMBL document CHEMBL1926658, “The design, synthesis and biological evaluations of C-6 or C-7 substituted 2-hydroxyisoquinoline-1,3-diones as inhibitors of hepatitis C virus” (Bioorg Med Chem, 2012).
# pEC50, pIC50: −log10 of the molar value.
# Tested on: not listed separately
# Assay: Cytotoxicity against human HuH7 cells infected with HCV1b after 3 days by MTS assay
# Assay type: cell-based, Huh-7
# Conditions: not given
# Summary of the method: (§1)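 Replicon cells (Huh-7/HCV1b-Rluc) seeded at 6 × 10³/well minus G418, then exposed next day to compound in DMSO for three days at 37 °C/5% CO₂. Viability read with MTS reagent (CellTiter 96 AQueous One) by absorbance at […]. CC₅₀ taken as concentration reducing proliferation by 50%, fitted from eight serial dilutions against vehicle-treated cells.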
row,Structure (SMILES),CC50 at 72 h [µM]
1,C[C@@]1(O)[C@H](O)[C@@H](CO)O[C@H]1n1cnc2c(N)ncnc21,55
2,O=C1Cc2cc(-c3ccsc3)ccc2C(=O)N1O,98
3,Cc1ccc(-c2ccc3c(c2)CC(=O)N(O)C3=O)o1,11
4,O=C1Cc2cc(-c3ccc(F)cc3)ccc2C(=O)N1O,11
5,O=C1Cc2ccc(I)cc2C(=O)N1O,27
6,O=C1Cc2cc(-c3cccs3)ccc2C(=O)N1O,18
7,NC(=O)c1ncn([C@@H]2O[C@H](CO)[C@@H](O)[C@H]2O)n1 [RIBAVIRIN],32
8,O=C1Cc2cc(-c3ccco3)ccc2C(=O)N1O,13

# Target: not listed separately
# Assay: Inhibition of HCV NS5b RNA-dependent RNA polymerase
# Parameters: species or system Hepacivirus hominis
# Conditions: not given
row,Structure (SMILES),pIC50
1,N#Cc1cc(COc2cccc(C(=O)/C=C(\O)C(=O)O)c2)c(Cl)cc1Cl,7.35

# Tested on: Hepatitis C virus
# Assay: Antiviral activity against HCV genotype 1b infected in human HuH7 cells assessed as reduction in luciferase activity at 10 uM after 3 days
# Assay type: functional, Hepacivirus hominis, Huh-7
# Parameters: scale not given: the % may be the effect or the level left
# Conditions: not given
# Summary of the method: (§2)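 Huh-7/HCV1b-Rluc genotype 1b replicon cells plated at 6 × 10³/well without G418; next day compound in DMSO added, 37 °C/5% CO₂ for 3 days. Live-cell renilla luciferase substrate (1:1000) added, luminescence read immediately. Triplicates, ≥2 independent runs. Single-point tests at 10 µM with ribavirin (10 µM) and 2'-C-methyl adenosine (500 nM) controls; EC₅₀ from eight serial dilutions versus vehicle.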
row,Structure (SMILES),Activity [%]
1,O=C1Cc2cc(-c3cccc4c3oc3ccccc34)ccc2C(=O)N1O,98
2,O=C1Cc2ccc(-c3ccc(F)c(Cl)c3)cc2C(=O)N1O,30
3,O=C1Cc2cc(-c3ccc(F)c(F)c3)ccc2C(=O)N1O,78
4,O=C1Cc2ccc(-c3cccs3)cc2C(=O)N1O,99
5,O=C1Cc2ccc(-c3ccc(F)c(F)c3)cc2C(=O)N1O,100
6,O=C1Cc2cc(-c3cccc(-c4ccccc4)c3)ccc2C(=O)N1O,95
7,O=C1Cc2ccc(-c3ccco3)cc2C(=O)N1O,51
8,O=C1Cc2ccc(-c3cc4ccccc4o3)cc2C(=O)N1O,83
9,COc1cccc(-c2ccc3c(c2)C(=O)N(O)C(=O)C3)c1,54
10,O=C1Cc2cc(-c3ccsc3)ccc2C(=O)N1O,72
11,CS(=O)(=O)c1ccc(-c2ccc3c(c2)CC(=O)N(O)C3=O)cc1,3
12,Cc1ccc(-c2ccc3c(c2)CC(=O)N(O)C3=O)o1,76
13,O=C1Cc2cc(-c3ccoc3)ccc2C(=O)N1O,100
14,O=C1Cc2cc(-c3ccc(F)cc3)ccc2C(=O)N1O,73
15,O=C1Cc2cc(-c3ccc4c(c3)OCO4)ccc2C(=O)N1O,28
16,O=C1Cc2ccc(I)cc2C(=O)N1O,79
17,O=C1Cc2cc(-c3cccs3)ccc2C(=O)N1O,93
18,O=C1Cc2cc(-c3ccc(C(F)(F)F)cc3)ccc2C(=O)N1O,93
19,O=C1Cc2cc(-c3cc4ccccc4o3)ccc2C(=O)N1O,73
20,O=C1Cc2cc(-c3cccc4c3sc3ccccc34)ccc2C(=O)N1O,95
21,O=C1Cc2cc(-c3ccco3)ccc2C(=O)N1O,89
22,O=C1Cc2cc(-c3csc4ccccc34)ccc2C(=O)N1O,95

# Tested on: not listed separately
# Assay: Therapeutic index, ratio of CC50 for human HuH7 cells infected with HCV1b to EC50 for HCV genotype 1b
# Assay type: cell-based, Huh-7
# Conditions: read-out: Ratio CC50/EC50
# Summary of the method: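 Index computed as CC₅₀/EC₅₀, both values from 3-day assays in Huh-7/HCV1b-Rluc replicon cells: EC₅₀ from renilla luciferase signal, CC₅₀ from MTS absorbance at 450 nm, each fitted from eight serial dilutions against vehicle.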
row,Structure (SMILES),selectivity ratio
1,C[C@@]1(O)[C@H](O)[C@@H](CO)O[C@H]1n1cnc2c(N)ncnc21,270
2,O=C1Cc2cc(-c3ccsc3)ccc2C(=O)N1O,2.2
3,Cc1ccc(-c2ccc3c(c2)CC(=O)N(O)C3=O)o1,2.6
4,O=C1Cc2cc(-c3ccc(F)cc3)ccc2C(=O)N1O,1.2
5,O=C1Cc2ccc(I)cc2C(=O)N1O,6.9
6,O=C1Cc2cc(-c3cccs3)ccc2C(=O)N1O,11
7,NC(=O)c1ncn([C@@H]2O[C@H](CO)[C@@H](O)[C@H]2O)n1 [RIBAVIRIN],2.3
8,O=C1Cc2cc(-c3ccco3)ccc2C(=O)N1O,6.8

# Tested on: Hepatitis C virus
# Assay: Inhibition of recombinant HCV genotype 1b NS5B polymerase activity after 3 hrs by scintillation proximity assay
# Parameters: species or system Hepatitis C virus subtype 1b
# Conditions: not given
# Summary of the method: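 Started with 450 nM oligo-U12 primer, 30 nM UTP, 75 nM poly(A) template and ³H-UTP; 3 h at room temperature, scintillation proximity read-out. Duplicates, ≥2 repeats; IC₅₀ from eight serial dilutions.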
row,Structure (SMILES),pIC50
1,O=C1Cc2ccc(-c3ccc(F)c(Cl)c3)cc2C(=O)N1O,5.15
2,N#Cc1cc(COc2cccc(C(=O)/C=C(\O)C(=O)O)c2)c(Cl)cc1Cl,7.82
3,O=C1Cc2ccc(-c3ccco3)cc2C(=O)N1O,4.74
4,O=C1Cc2cc(-c3ccsc3)ccc2C(=O)N1O,5.05
5,Cc1ccc(-c2ccc3c(c2)CC(=O)N(O)C3=O)o1,4.74
6,O=C1Cc2cc(-c3ccoc3)ccc2C(=O)N1O,4.96
7,O=C1Cc2cc(-c3ccc(F)cc3)ccc2C(=O)N1O,4.70
8,O=C1Cc2ccc(I)cc2C(=O)N1O,4.82
9,O=C1Cc2cc(-c3cccs3)ccc2C(=O)N1O,5.14
10,O=C1Cc2cc(-c3ccco3)ccc2C(=O)N1O,5.89

# Tested on: Hepatitis C virus
# Assay: Antiviral activity against HCV genotype 1b infected in human HuH7 cells after 3 days by renilla luciferase reporter assay
# Assay type: functional, organism-based, Hepacivirus hominis
# Conditions: Huh-7, 72 h
# Summary of the method: as §2
row,Structure (SMILES),pEC50
1,O=C1Cc2cc(-c3ccsc3)ccc2C(=O)N1O,4.36
2,Cc1ccc(-c2ccc3c(c2)CC(=O)N(O)C3=O)o1,5.37
3,O=C1Cc2cc(-c3ccc(F)cc3)ccc2C(=O)N1O,5.02
4,O=C1Cc2ccc(I)cc2C(=O)N1O,5.41
5,O=C1Cc2cc(-c3cccs3)ccc2C(=O)N1O,5.77
6,NC(=O)c1ncn([C@@H]2O[C@H](CO)[C@@H](O)[C@H]2O)n1 [RIBAVIRIN],4.85
7,O=C1Cc2cc(-c3ccco3)ccc2C(=O)N1O,5.72

# Tested on: not listed separately
# Assay: Cytotoxicity against human HuH7 cells infected with HCV1b assessed as cell viability at 10 uM after 3 days by MTS assay
# Assay type: cell-based, Huh-7
# Conditions: read-out: Activity
# Summary of the method: as §1
row,Structure (SMILES),"viability at 72 h, 10 µM [%]"
1,O=C1Cc2cc(-c3cccc4c3oc3ccccc34)ccc2C(=O)N1O,28
2,O=C1Cc2ccc(-c3ccc(F)c(Cl)c3)cc2C(=O)N1O,83
3,O=C1Cc2cc(-c3ccc(F)c(F)c3)ccc2C(=O)N1O,34
4,O=C1Cc2ccc(-c3cccs3)cc2C(=O)N1O,21
5,O=C1Cc2ccc(-c3ccc(F)c(F)c3)cc2C(=O)N1O,33
6,O=C1Cc2cc(-c3cccc(-c4ccccc4)c3)ccc2C(=O)N1O,23
7,O=C1Cc2ccc(-c3ccco3)cc2C(=O)N1O,21
8,O=C1Cc2ccc(-c3cc4ccccc4o3)cc2C(=O)N1O,33
9,COc1cccc(-c2ccc3c(c2)C(=O)N(O)C(=O)C3)c1,37
10,O=C1Cc2cc(-c3ccsc3)ccc2C(=O)N1O,100
11,CS(=O)(=O)c1ccc(-c2ccc3c(c2)CC(=O)N(O)C3=O)cc1,100
12,Cc1ccc(-c2ccc3c(c2)CC(=O)N(O)C3=O)o1,87
13,O=C1Cc2cc(-c3ccoc3)ccc2C(=O)N1O,52
14,O=C1Cc2cc(-c3ccc(F)cc3)ccc2C(=O)N1O,90
15,O=C1Cc2cc(-c3ccc4c(c3)OCO4)ccc2C(=O)N1O,79
16,O=C1Cc2ccc(I)cc2C(=O)N1O,86
17,O=C1Cc2cc(-c3cccs3)ccc2C(=O)N1O,100
18,O=C1Cc2cc(-c3ccc(C(F)(F)F)cc3)ccc2C(=O)N1O,29
19,O=C1Cc2cc(-c3cc4ccccc4o3)ccc2C(=O)N1O,46
20,O=C1Cc2cc(-c3cccc4c3sc3ccccc34)ccc2C(=O)N1O,32
21,O=C1Cc2cc(-c3ccco3)ccc2C(=O)N1O,96
22,O=C1Cc2cc(-c3csc4ccccc34)ccc2C(=O)N1O,34
